PMC2661818 (Psychopharmacology, 2008)
Counter-ions that a name gives are not always drawn. Like-named read-outs stand apart in the source and are kept apart here.

Tests used:
[1] = test system: rats trained to discriminate 10 mg/kg cocaine, IP from saline; format: in vivo, Sprague—Dawley rats; details: for Maximal cocaine responding: SEM in parentheses; for Maximal levels of cocaine responding: in each/all rearing groups (BMS, AFR, LMS)
How it was run: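 Adult Sprague–Dawley rats (6 per rearing condition per sex) from BMS, LMS or AFR rearing, trained at 10 mg/kg IP (15-min pretreatment) vs saline. Tests: 10 consecutive responses on either manipulandum gave a pellet. Novel training-drug doses (0.56–18 mg/kg) in random order; pretreatment 1–120 min. Group mean % drug responding: ≥80% full, ≤20% saline-like. Rates as % of vehicle.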

[2] = test system: rats discriminating cocaine injections; details: cited from earlier work; for Cocaine-like responding (partial): ref Witkin et al. 1991; for Substitution for the cocaine cue: reduced training dose (3.0 mg/kg cocaine), ref Terry et al. 1994
[3] = test system: rats; details: ref Moffett et al. (2006a), cited from earlier work
[4] = rat, IP injection, cited from earlier work
[5] = Plasma cocaine assessment by LC/MS/MS; format: in vivo, Sprague—Dawley rats; details: males, 10 mg/kg IP
[6] = test system: c-Fos; assay: Cocaine-induced c-Fos expression; format: in vivo, Sprague—Dawley rats; details: 10 mg/kg IP, 14 days
[7] = females, all rearing conditions

Fc1ccc(C(OCCN2CCN(CCCc3ccccc3)CC2)c2ccc(F)cc2)cc1 [GBR12909, GBR12909 bismesylate hydrate]
Doses producing more cocaine-like responding ([1]; females, AFR): 5.6 to 18 mg/kg
Maximal cocaine responding ([1]; females, AFR): 80.28%
Maximal cocaine responding ([1]; females, BMS): 99.64%
Doses producing more partial responding ([1]; females, LMS): 3.2 to 10 mg/kg
Maximal cocaine responding ([1]; females, LMS): 83.39%
Effect on rate of responding [1, 7]: dose dependently decreased
Generalization profile ([1]; males, AFR, two lowest doses (1.0–3.2 mg/kg)): partial cocaine responding
Generalization profile ([1]; males, BMS and LMS, two lowest doses (1.0–3.2 mg/kg)): saline responding
Effect on rate of responding ([1]; males, all rearing conditions): dose dependently decreased rate of responding

Oc1cc2c(cc1O)C(c1ccccc1)CNCC2 (stereo not shown) [SKF38393, SKF38393 hydrobromide]
Effect on rate of responding [1, 7]: dose dependently decreased
Maximal levels of cocaine responding ([1]; females): approximately 50%
Generalization profile ([1]; males, AFR and LMS, 18 mg/kg): partial generalization
Maximal cocaine responding ([1]; males, AFR): 81.41%
Rates of responding (disrupted) ([1]; males, BMS and AFR groups, 32 mg/kg): < 0.20 mean responses per second
Maximal cocaine responding ([1]; males, BMS): 95.68%
Maximal cocaine responding ([1]; males, LMS): 83.52%
Effect on rate of responding ([1]; males, all rearing conditions): dose-dependent decreases in rates
Generalization profile ([1]; males, all rearing conditions, 10 mg/kg): partial generalization
Cocaine-like responding (partial) ([2]; 10 mg/kg cocaine training dose): 20–80%
Substitution for the cocaine cue [2]: substitute fully

COC(=O)[C@H]1[C@@H](OC(=O)c2ccccc2)C[C@@H]2CC[C@H]1N2C [cocaine, Cocaine hydrochloride]
Self-administration ([3]; BMS rats): did not self administer cocaine above saline levels at any dose tested
Dose at which self-administration was acquired ([3]; LMS rats): 0.0625 mg/kg/infusion
Time to peak plasma ([4]; ref Misra et al. 1974): 4 h
Elimination half-life (t1/2) ([4]; ref Nayak et al. 1976): 48 to 60 min
Effect on rate of responding [1, 7]: dose dependently decreased rate of responding
Effect on rate of responding ([1]; males, all rearing conditions): did not have an effect on rate of responding
Cocaine-appropriate responding as a function of dose ([1]; novel doses 0.56–18 mg/kg, all groups): dose-dependent increases in cocaine-appropriate responding
Plasma cocaine levels, effect of time [5]: decreasing from 15 to 60 min
Fos-IR, cocaine- vs saline-treated ([6]; AFR females, NAcc Core and central CPu): significantly greater Fos-IR
c-Fos expression, cocaine- vs saline-treated ([6]; AFR males, central and dorsomedial CPu): trend for significantly greater c-Fos expression
c-Fos expression, cocaine- vs saline-treated ([6]; BMS males and females, any brain region examined): never statistically significant differences
c-Fos, cocaine- vs saline-treated ([6]; LMS males, ICjM): showed significance

CCCN1CCC[C@@H]2Cc3n[nH]cc3C[C@H]21 [quinpirole, quinpirole hydrochloride]
Generalization profile ([1]; females, all groups, doses of 0.061–0.18 mg/kg): intermediate levels of responding
Effect on rate of responding [1, 7]: dose dependently decreased
Maximal levels of cocaine responding ([1]; females): ~80%
Generalization profile ([1]; males, LMS, all doses except 0.125 mg/kg): only partial generalization
Effect on rate of responding ([1]; males, all rearing conditions): dose dependently decreased the number of responses
Generalization to the cocaine cue ([2]; 10 mg/kg cocaine training dose, ref Barrett and Appel 1989, Callahan et al. 1991, Callahan and Cunningham 1993): full generalization
Cocaine-like responding (partial) ([2]; 10 mg/kg cocaine training dose): 20–80%
Substitution for the cocaine cue [2]: substitute fully
